Laboratory results taken from ChEMBL document CHEMBL5058577, “EUbOPEN Chemogenomics Library 2 (Multiplex)” (2022).

Test system: Fibroblast
Experiment: Multiplex assay against human fibroblast
Type: toxicity, cell-based
Outline: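 Tubulin, mitochondrial-mass and membrane-permeability phenotypes are per cents of healthy-nucleus cells. Cells were gated by CellPathfinder machine learning into Hoechst high-intensity objects or normal cells, normal cells into healthy, pyknosed or fragmented nuclei, and pyknosed cells into mitotic or apoptotic. Before that, live cells stained at seeding with Hoechst33342, BioTracker Green Microtubule Cytoskeleton Dye, MitoTracker Red and Annexin V Alexa Fluor 680 were imaged on a CQ1 microscope at 37°C and 5% CO2 after compound addition.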

[1] = 12 h, 1 µM, compound concentration 1 uM, replicate 1
[2] = 12 h, 1 µM, compound concentration 1 uM, replicate 2
[3] = 12 h, 10 µM, compound concentration 10 uM, replicate 1
[4] = 12 h, 10 µM, compound concentration 10 uM, replicate 2
[5] = 24 h, 1 µM, compound concentration 1 uM, replicate 1
[6] = 24 h, 1 µM, compound concentration 1 uM, replicate 2
[7] = 24 h, 10 µM, compound concentration 10 uM, replicate 1
[8] = 24 h, 10 µM, compound concentration 10 uM, replicate 2
[9] = 48 h, 1 µM, compound concentration 1 uM, replicate 1
[10] = 48 h, 1 µM, compound concentration 1 uM, replicate 2
[11] = 48 h, 10 µM, compound concentration 10 uM, replicate 1
[12] = 48 h, 10 µM, compound concentration 10 uM, replicate 2

In the case of C[C@H](NC(=O)c1c(C(F)F)nn(C)c1Oc1cccc(C(F)(F)F)c1)c1ccc(C(=O)O)cc1 [PALUPIPRANT], the “Population Apoptotic (%)” value [1] is reported as 26%, the “Population Fragmented Nuclei (%)” value [1] is reported as 29% and the “Population Healthy Nuclei (%)” value [1] is reported as 57%. The “Population Hoechst High Intensity Objects (%)” value [1] was 5%, the “Population Membrane Permeable-Phenotype (%)” value [1] was 0% and the “Population Mitochondria Different-Phenotype (%)” value [1] was 4%. The “Population Mitotic Cells (%)” value [1] was 73%, the “Population Normal (%)” value [1] was 94% and the “Population Pyknosed Nuclei (%)” value [1] was 12%. The “Population Tubulin-Different-Phenotype (%)” value [1] was 23%, the “Total Cell Count” value [1] was 187 and the “Population Apoptotic (%)” value [2] was 24%. For the same compound, the “Population Fragmented Nuclei (%)” value [2] was 23%, the “Population Healthy Nuclei (%)” value [2] was 52% and the “Population Hoechst High Intensity Objects (%)” value [2] was 6%. The “Population Membrane Permeable-Phenotype (%)” value [2] was 11%, the “Population Mitochondria Different-Phenotype (%)” value [2] was 6% and the “Population Mitotic Cells (%)” value [2] was 75%. The “Population Normal (%)” value [2] was 93%, the “Population Pyknosed Nuclei (%)” value [2] was 23% and the “Population Tubulin-Different-Phenotype (%)” value [2] was 55%. For the same compound, the “Total Cell Count” value [2] was 148, the “Population Apoptotic (%)” value [3] was 45% and the “Population Fragmented Nuclei (%)” value [3] was 13%. For the same compound, the “Population Healthy Nuclei (%)” value [3] was 70%, the “Population Hoechst High Intensity Objects (%)” value [3] was 2% and the “Population Membrane Permeable-Phenotype (%)” value [3] was 2%. For the same compound, the “Population Mitochondria Different-Phenotype (%)” value [3] was 6%, the “Population Mitotic Cells (%)” value [3] was 55% and the “Population Normal (%)” value [3] was 97%. The “Population Pyknosed Nuclei (%)” value [3] was 16%, the “Population Tubulin-Different-Phenotype (%)” value [3] was 45% and the “Total Cell Count” value [3] was 126. For the same compound, the “Population Apoptotic (%)” value [4] was 35%, the “Population Fragmented Nuclei (%)” value [4] was 42% and the “Population Healthy Nuclei (%)” value [4] was 35%. For the same compound, the “Population Hoechst High Intensity Objects (%)” value [4] was 14%, the “Population Membrane Permeable-Phenotype (%)” value [4] was 13% and the “Population Mitochondria Different-Phenotype (%)” value [4] was 13%. For the same compound, the “Population Mitotic Cells (%)” value [4] was 64%, the “Population Normal (%)” value [4] was 85% and the “Population Pyknosed Nuclei (%)” value [4] was 22%. The “Population Tubulin-Different-Phenotype (%)” value [4] was 60%, the “Total Cell Count” value [4] was 149 and the “Population Apoptotic (%)” value [5] was 40%. The “Population Fragmented Nuclei (%)” value [5] was 32%, the “Population Healthy Nuclei (%)” value [5] was 58% and the “Population Hoechst High Intensity Objects (%)” value [5] was 5%. The “Population Membrane Permeable-Phenotype (%)” value [5] was 1%, the “Population Mitochondria Different-Phenotype (%)” value [5] was 4% and the “Population Mitotic Cells (%)” value [5] was 60%. For the same compound, the “Population Normal (%)” value [5] was 94%, the “Population Pyknosed Nuclei (%)” value [5] was 8% and the “Population Tubulin-Different-Phenotype (%)” value [5] was 15%. The “Total Cell Count” value [5] was 178, the “Population Apoptotic (%)” value [6] was 42% and the “Population Fragmented Nuclei (%)” value [6] was 26%. For the same compound, the “Population Healthy Nuclei (%)” value [6] was 53%, the “Population Hoechst High Intensity Objects (%)” value [6] was 7% and the “Population Membrane Permeable-Phenotype (%)” value [6] was 8%. The “Population Mitochondria Different-Phenotype (%)” value [6] was 5%, the “Population Mitotic Cells (%)” value [6] was 57% and the “Population Normal (%)” value [6] was 92%. For the same compound, the “Population Pyknosed Nuclei (%)” value [6] was 20%, the “Population Tubulin-Different-Phenotype (%)” value [6] was 51% and the “Total Cell Count” value [6] was 141. The “Population Apoptotic (%)” value [7] was 60%, the “Population Fragmented Nuclei (%)” value [7] was 18% and the “Population Healthy Nuclei (%)” value [7] was 62%. The “Population Hoechst High Intensity Objects (%)” value [7] was 5%, the “Population Membrane Permeable-Phenotype (%)” value [7] was 2% and the “Population Mitochondria Different-Phenotype (%)” value [7] was 7%. For the same compound, the “Population Mitotic Cells (%)” value [7] was 39%, the “Population Normal (%)” value [7] was 94% and the “Population Pyknosed Nuclei (%)” value [7] was 18%. For the same compound, the “Population Tubulin-Different-Phenotype (%)” value [7] was 35%, the “Total Cell Count” value [7] was 131 and the “Population Apoptotic (%)” value [8] was 38%. For the same compound, the “Population Fragmented Nuclei (%)” value [8] was 40%, the “Population Healthy Nuclei (%)” value [8] was 42% and the “Population Hoechst High Intensity Objects (%)” value [8] was 10%. The “Population Membrane Permeable-Phenotype (%)” value [8] was 13%, the “Population Mitochondria Different-Phenotype (%)” value [8] was 3% and the “Population Mitotic Cells (%)” value [8] was 61%. The “Population Normal (%)” value [8] was 89%, the “Population Pyknosed Nuclei (%)” value [8] was 17% and the “Population Tubulin-Different-Phenotype (%)” value [8] was 51%. For the same compound, the “Total Cell Count” value [8] was 138, the “Population Apoptotic (%)” value [9] was 53% and the “Population Fragmented Nuclei (%)” value [9] was 34%. For the same compound, the “Population Healthy Nuclei (%)” value [9] was 57%, the “Population Hoechst High Intensity Objects (%)” value [9] was 11% and the “Population Membrane Permeable-Phenotype (%)” value [9] was 0%. For the same compound, the “Population Mitochondria Different-Phenotype (%)” value [9] was 4%, the “Population Mitotic Cells (%)” value [9] was 46% and the “Population Normal (%)” value [9] was 88%. For the same compound, the “Population Pyknosed Nuclei (%)” value [9] was 7%, the “Population Tubulin-Different-Phenotype (%)” value [9] was 29% and the “Total Cell Count” value [9] was 184. For the same compound, the “Population Fragmented Nuclei (%)” value [10] was 30%, the “Population Healthy Nuclei (%)” value [10] was 50% and the “Population Hoechst High Intensity Objects (%)” value [10] was 3%. The “Population Membrane Permeable-Phenotype (%)” value [10] was 4%, the “Population Normal (%)” value [10] was 96% and the “Population Pyknosed Nuclei (%)” value [10] was 19%. The “Population Tubulin-Different-Phenotype (%)” value [10] was 53%, the “Total Cell Count” value [10] was 147 and the “Population Apoptotic (%)” value [11] was 73%. For the same compound, the “Population Fragmented Nuclei (%)” value [11] was 20%, the “Population Healthy Nuclei (%)” value [11] was 60% and the “Population Hoechst High Intensity Objects (%)” value [11] was 4%. For the same compound, the “Population Membrane Permeable-Phenotype (%)” value [11] was 1%, the “Population Mitochondria Different-Phenotype (%)” value [11] was 8% and the “Population Mitotic Cells (%)” value [11] was 26%. For the same compound, the “Population Normal (%)” value [11] was 95%, the “Population Pyknosed Nuclei (%)” value [11] was 18% and the “Population Tubulin-Different-Phenotype (%)” value [11] was 46%. The “Total Cell Count” value [11] was 130, the “Population Apoptotic (%)” value [12] was 60% and the “Population Fragmented Nuclei (%)” value [12] was 45%. The “Population Healthy Nuclei (%)” value [12] was 45%, the “Population Hoechst High Intensity Objects (%)” value [12] was 13% and the “Population Membrane Permeable-Phenotype (%)” value [12] was 10%. For the same compound, the “Population Mitochondria Different-Phenotype (%)” value [12] was 6%, the “Population Mitotic Cells (%)” value [12] was 40% and the “Population Normal (%)” value [12] was 86%. For the same compound, the “Population Pyknosed Nuclei (%)” value [12] was 9%, the “Population Tubulin-Different-Phenotype (%)” value [12] was 50% and the “Total Cell Count” value [12] was 122.
